Reference: ChEMBL document CHEMBL2321851, “Synthesis and biological evaluation of novel coumarin-pyrazoline hybrids endowed with phenylsulfonyl moiety as antitumor agents” (Eur J Med Chem, 2013)
Calls of active or inactive are those of the source. No cut-off for these calls is given here.

Test system: MDA-MB-435
Experiment: Growth inhibition of human MDA-MB-435 cells at 10 uM after 48 hrs by sulforhodamine B assay
Type: functional, cell-based
Outline: (§1)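 NCI-60 one-dose primary screen at 10^-5 M. Cells grown in RPMI 1640 with 5% FBS and 2 mM L-glutamine and plated by doubling time. Preincubated 24 h at 37 °C under 5% CO2. Drug exposure 48 h. Cells fixed with cold TCA and stained with 0.4% SRB; absorbance read at 515 nm. Reported as percent growth of treated versus untreated control.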

SMILES | growth inhibition (GI)
COc1ccc2ccc(=O)oc2c1C1=NN(S(=O)(=O)c2ccccc2)C(c2cccs2)C1 (stereo not drawn) | inactive
COc1ccc2ccc(=O)oc2c1C1=NN(S(=O)(=O)c2ccccc2)C(c2ccc(C)o2)C1 (stereo not drawn) | inactive
COc1ccc2ccc(=O)oc2c1C1=NN(c2ccc(S(N)(=O)=O)cc2)C(c2ccc(C)o2)C1 (stereo not drawn) | inactive
COc1ccc2ccc(=O)oc2c1C1=NN(S(=O)(=O)c2ccccc2)C(c2ccc(SC)cc2)C1 (stereo not drawn) | inactive

Test system: SK-MEL-28
Experiment: Growth inhibition of human SK-MEL-28 cells at 10 uM after 48 hrs by sulforhodamine B assay
Type: functional, cell-based
Outline: as §1

SMILES | growth inhibition (GI)
COc1ccc2ccc(=O)oc2c1C1=NN(S(=O)(=O)c2ccccc2)C(c2cccs2)C1 (stereo not drawn) | inactive
COc1ccc2ccc(=O)oc2c1C1=NN(S(=O)(=O)c2ccccc2)C(c2ccc(C)o2)C1 (stereo not drawn) | inactive
COc1ccc2ccc(=O)oc2c1C1=NN(c2ccc(S(N)(=O)=O)cc2)C(c2ccc(C)o2)C1 (stereo not drawn) | inactive
COc1ccc2ccc(=O)oc2c1C1=NN(S(=O)(=O)c2ccccc2)C(c2ccc(SC)cc2)C1 (stereo not drawn) | inactive

Test system: HL-60(TB)
Experiment: Growth inhibition of human HL-60(TB) cells at 10 uM after 48 hrs by sulforhodamine B assay
Type: functional, cell-based
Outline: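 Single-dose primary screen at 10^-5 M, 48 h exposure, in an NCI panel line grown in RPMI 1640 with 5% FBS and 2 mM L-glutamine, with 24 h preincubation at 37 °C, 5% CO2. Suspension cells fixed with TCA and stained with sulforhodamine B, absorbance read at 515 nm. Reported as percentage growth relative to untreated control cells.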

SMILES | growth inhibition (GI)
COc1ccc2ccc(=O)oc2c1C1=NN(S(=O)(=O)c2ccccc2)C(c2cccs2)C1 (stereo not drawn) | inactive
COc1ccc2ccc(=O)oc2c1C1=NN(S(=O)(=O)c2ccccc2)C(c2ccc(C)o2)C1 (stereo not drawn) | inactive
COc1ccc2ccc(=O)oc2c1C1=NN(c2ccc(S(N)(=O)=O)cc2)C(c2ccc(C)o2)C1 (stereo not drawn) | inactive
COc1ccc2ccc(=O)oc2c1C1=NN(S(=O)(=O)c2ccccc2)C(c2ccc(SC)cc2)C1 (stereo not drawn) | inactive

Test system: SF-539
Experiment: Growth inhibition of human SF539 cells at 10 uM after 48 hrs by sulforhodamine B assay
Type: functional, cell-based
Outline: as §1

SMILES | growth inhibition (GI)
COc1ccc2ccc(=O)oc2c1C1=NN(S(=O)(=O)c2ccccc2)C(c2cccs2)C1 (stereo not drawn) | inactive
COc1ccc2ccc(=O)oc2c1C1=NN(S(=O)(=O)c2ccccc2)C(c2ccc(C)o2)C1 (stereo not drawn) | inactive
COc1ccc2ccc(=O)oc2c1C1=NN(c2ccc(S(N)(=O)=O)cc2)C(c2ccc(C)o2)C1 (stereo not drawn) | inactive
COc1ccc2ccc(=O)oc2c1C1=NN(S(=O)(=O)c2ccccc2)C(c2ccc(SC)cc2)C1 (stereo not drawn) | inactive

Test system: HCT-15
Experiment: Growth inhibition of human HCT15 cells at 10 uM after 48 hrs by sulforhodamine B assay
Type: functional, cell-based
Outline: (§2)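 Single-dose primary screen at 10^-5 M across the ~60-line panel grown in RPMI 1640 with 5% FBS and 2 mM glutamine, 48 h exposure at 37 °C. Cells TCA-fixed and SRB-stained, absorbance at 515 nm. Output is percent growth of treated versus untreated control cells.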

SMILES | growth inhibition (GI)
COc1ccc2ccc(=O)oc2c1C1=NN(S(=O)(=O)c2ccccc2)C(c2cccs2)C1 (stereo not drawn) | inactive
COc1ccc2ccc(=O)oc2c1C1=NN(S(=O)(=O)c2ccccc2)C(c2ccc(C)o2)C1 (stereo not drawn) | inactive
COc1ccc2ccc(=O)oc2c1C1=NN(c2ccc(S(N)(=O)=O)cc2)C(c2ccc(C)o2)C1 (stereo not drawn) | inactive
COc1ccc2ccc(=O)oc2c1C1=NN(S(=O)(=O)c2ccccc2)C(c2ccc(SC)cc2)C1 (stereo not drawn) | inactive

Test system: PC-3
Experiment: Growth inhibition of human PC3 cells at 10 uM after 48 hrs by sulforhodamine B assay
Type: functional, cell-based
Outline: as §1

SMILES | growth inhibition (GI)
COc1ccc2ccc(=O)oc2c1C1=NN(S(=O)(=O)c2ccccc2)C(c2cccs2)C1 (stereo not drawn) | inactive
COc1ccc2ccc(=O)oc2c1C1=NN(S(=O)(=O)c2ccccc2)C(c2ccc(C)o2)C1 (stereo not drawn) | inactive
COc1ccc2ccc(=O)oc2c1C1=NN(c2ccc(S(N)(=O)=O)cc2)C(c2ccc(C)o2)C1 (stereo not drawn) | inactive
COc1ccc2ccc(=O)oc2c1C1=NN(S(=O)(=O)c2ccccc2)C(c2ccc(SC)cc2)C1 (stereo not drawn) | inactive

Test system: NCI-H522
Experiment: Growth inhibition of human NCI-H522 cells at 10 uM after 48 hrs by sulforhodamine B assay
Type: functional, cell-based
Outline: as §1

SMILES | growth inhibition (GI)
COc1ccc2ccc(=O)oc2c1C1=NN(S(=O)(=O)c2ccccc2)C(c2cccs2)C1 (stereo not drawn) | inactive
COc1ccc2ccc(=O)oc2c1C1=NN(S(=O)(=O)c2ccccc2)C(c2ccc(C)o2)C1 (stereo not drawn) | inactive
COc1ccc2ccc(=O)oc2c1C1=NN(c2ccc(S(N)(=O)=O)cc2)C(c2ccc(C)o2)C1 (stereo not drawn) | inactive
COc1ccc2ccc(=O)oc2c1C1=NN(S(=O)(=O)c2ccccc2)C(c2ccc(SC)cc2)C1 (stereo not drawn) | inactive

Test system: SF-295
Experiment: Growth inhibition of human SF295 cells at 10 uM after 48 hrs by sulforhodamine B assay
Type: functional, cell-based
Outline: as §1

SMILES | growth inhibition (GI)
COc1ccc2ccc(=O)oc2c1C1=NN(S(=O)(=O)c2ccccc2)C(c2cccs2)C1 (stereo not drawn) | inactive
COc1ccc2ccc(=O)oc2c1C1=NN(S(=O)(=O)c2ccccc2)C(c2ccc(C)o2)C1 (stereo not drawn) | inactive
COc1ccc2ccc(=O)oc2c1C1=NN(c2ccc(S(N)(=O)=O)cc2)C(c2ccc(C)o2)C1 (stereo not drawn) | inactive
COc1ccc2ccc(=O)oc2c1C1=NN(S(=O)(=O)c2ccccc2)C(c2ccc(SC)cc2)C1 (stereo not drawn) | inactive

Test system: A498
Experiment: Growth inhibition of human A498 cells at 10 uM after 48 hrs by sulforhodamine B assay
Type: functional, cell-based
Outline: as §2

SMILES | growth inhibition (GI)
COc1ccc2ccc(=O)oc2c1C1=NN(S(=O)(=O)c2ccccc2)C(c2cccs2)C1 (stereo not drawn) | inactive
COc1ccc2ccc(=O)oc2c1C1=NN(S(=O)(=O)c2ccccc2)C(c2ccc(C)o2)C1 (stereo not drawn) | inactive
COc1ccc2ccc(=O)oc2c1C1=NN(c2ccc(S(N)(=O)=O)cc2)C(c2ccc(C)o2)C1 (stereo not drawn) | inactive
COc1ccc2ccc(=O)oc2c1C1=NN(S(=O)(=O)c2ccccc2)C(c2ccc(SC)cc2)C1 (stereo not drawn) | inactive

Test system: SNB-75
Experiment: Growth inhibition of human SNB75 cells at 10 uM after 48 hrs by sulforhodamine B assay
Type: functional, cell-based
Outline: as §1

SMILES | growth inhibition (GI)
COc1ccc2ccc(=O)oc2c1C1=NN(S(=O)(=O)c2ccccc2)C(c2cccs2)C1 (stereo not drawn) | inactive
COc1ccc2ccc(=O)oc2c1C1=NN(S(=O)(=O)c2ccccc2)C(c2ccc(C)o2)C1 (stereo not drawn) | inactive
COc1ccc2ccc(=O)oc2c1C1=NN(c2ccc(S(N)(=O)=O)cc2)C(c2ccc(C)o2)C1 (stereo not drawn) | inactive
COc1ccc2ccc(=O)oc2c1C1=NN(S(=O)(=O)c2ccccc2)C(c2ccc(SC)cc2)C1 (stereo not drawn) | inactive

Test system: RPMI8266
Experiment: Growth inhibition of human RPMI8266 cells at 10 uM after 48 hrs by sulforhodamine B assay
Type: functional, cell-based
Outline: as §1

SMILES | growth inhibition (GI)
COc1ccc2ccc(=O)oc2c1C1=NN(S(=O)(=O)c2ccccc2)C(c2cccs2)C1 (stereo not drawn) | inactive
COc1ccc2ccc(=O)oc2c1C1=NN(S(=O)(=O)c2ccccc2)C(c2ccc(C)o2)C1 (stereo not drawn) | inactive
COc1ccc2ccc(=O)oc2c1C1=NN(c2ccc(S(N)(=O)=O)cc2)C(c2ccc(C)o2)C1 (stereo not drawn) | inactive
COc1ccc2ccc(=O)oc2c1C1=NN(S(=O)(=O)c2ccccc2)C(c2ccc(SC)cc2)C1 (stereo not drawn) | inactive

Test system: A549
Experiment: Growth inhibition of human A549/ATCC cells at 10 uM after 48 hrs by sulforhodamine B assay
Type: functional, cell-based
Outline: as §2

SMILES | growth inhibition (GI)
COc1ccc2ccc(=O)oc2c1C1=NN(S(=O)(=O)c2ccccc2)C(c2cccs2)C1 (stereo not drawn) | inactive
COc1ccc2ccc(=O)oc2c1C1=NN(S(=O)(=O)c2ccccc2)C(c2ccc(C)o2)C1 (stereo not drawn) | inactive
COc1ccc2ccc(=O)oc2c1C1=NN(c2ccc(S(N)(=O)=O)cc2)C(c2ccc(C)o2)C1 (stereo not drawn) | inactive
COc1ccc2ccc(=O)oc2c1C1=NN(S(=O)(=O)c2ccccc2)C(c2ccc(SC)cc2)C1 (stereo not drawn) | inactive

Test system: CAKI-1
Experiment: Growth inhibition of human Caki1 cells at 10 uM after 48 hrs by sulforhodamine B assay
Type: functional, cell-based
Outline: as §2

SMILES | growth inhibition (GI)
COc1ccc2ccc(=O)oc2c1C1=NN(S(=O)(=O)c2ccccc2)C(c2cccs2)C1 (stereo not drawn) | inactive
COc1ccc2ccc(=O)oc2c1C1=NN(S(=O)(=O)c2ccccc2)C(c2ccc(C)o2)C1 (stereo not drawn) | inactive
COc1ccc2ccc(=O)oc2c1C1=NN(c2ccc(S(N)(=O)=O)cc2)C(c2ccc(C)o2)C1 (stereo not drawn) | inactive
COc1ccc2ccc(=O)oc2c1C1=NN(S(=O)(=O)c2ccccc2)C(c2ccc(SC)cc2)C1 (stereo not drawn) | inactive

Test system: BT-549
Experiment: Growth inhibition of human BT549 cells at 10 uM after 48 hrs by sulforhodamine B assay
Type: functional, cell-based
Outline: as §2

SMILES | growth inhibition (GI)
COc1ccc2ccc(=O)oc2c1C1=NN(S(=O)(=O)c2ccccc2)C(c2cccs2)C1 (stereo not drawn) | inactive
COc1ccc2ccc(=O)oc2c1C1=NN(S(=O)(=O)c2ccccc2)C(c2ccc(C)o2)C1 (stereo not drawn) | inactive
COc1ccc2ccc(=O)oc2c1C1=NN(c2ccc(S(N)(=O)=O)cc2)C(c2ccc(C)o2)C1 (stereo not drawn) | inactive
COc1ccc2ccc(=O)oc2c1C1=NN(S(=O)(=O)c2ccccc2)C(c2ccc(SC)cc2)C1 (stereo not drawn) | inactive

Test system: MDA-MB-231
Experiment: Growth inhibition of human MDA-MB-231 cells at 10 uM after 48 hrs by sulforhodamine B assay
Type: functional, cell-based
Outline: as §2

SMILES | growth inhibition (GI)
COc1ccc2ccc(=O)oc2c1C1=NN(S(=O)(=O)c2ccccc2)C(c2cccs2)C1 (stereo not drawn) | inactive
COc1ccc2ccc(=O)oc2c1C1=NN(S(=O)(=O)c2ccccc2)C(c2ccc(C)o2)C1 (stereo not drawn) | inactive
COc1ccc2ccc(=O)oc2c1C1=NN(c2ccc(S(N)(=O)=O)cc2)C(c2ccc(C)o2)C1 (stereo not drawn) | inactive
COc1ccc2ccc(=O)oc2c1C1=NN(S(=O)(=O)c2ccccc2)C(c2ccc(SC)cc2)C1 (stereo not drawn) | inactive

Test system: OVCAR-4
Experiment: Growth inhibition of human OVCAR4 cells at 10 uM after 48 hrs by sulforhodamine B assay
Type: functional, cell-based
Outline: as §1

SMILES | growth inhibition (GI)
COc1ccc2ccc(=O)oc2c1C1=NN(S(=O)(=O)c2ccccc2)C(c2cccs2)C1 (stereo not drawn) | inactive
COc1ccc2ccc(=O)oc2c1C1=NN(S(=O)(=O)c2ccccc2)C(c2ccc(C)o2)C1 (stereo not drawn) | inactive
COc1ccc2ccc(=O)oc2c1C1=NN(c2ccc(S(N)(=O)=O)cc2)C(c2ccc(C)o2)C1 (stereo not drawn) | inactive
COc1ccc2ccc(=O)oc2c1C1=NN(S(=O)(=O)c2ccccc2)C(c2ccc(SC)cc2)C1 (stereo not drawn) | inactive

Test system: NCI-H460
Experiment: Growth inhibition of human NCI-H460 cells at 10 uM after 48 hrs by sulforhodamine B assay
Type: functional, cell-based
Outline: as §1

SMILES | growth inhibition (GI)
COc1ccc2ccc(=O)oc2c1C1=NN(S(=O)(=O)c2ccccc2)C(c2cccs2)C1 (stereo not drawn) | inactive
COc1ccc2ccc(=O)oc2c1C1=NN(S(=O)(=O)c2ccccc2)C(c2ccc(C)o2)C1 (stereo not drawn) | inactive
COc1ccc2ccc(=O)oc2c1C1=NN(c2ccc(S(N)(=O)=O)cc2)C(c2ccc(C)o2)C1 (stereo not drawn) | inactive
COc1ccc2ccc(=O)oc2c1C1=NN(S(=O)(=O)c2ccccc2)C(c2ccc(SC)cc2)C1 (stereo not drawn) | inactive
